Screening results: PubChem BioAssay, several laboratories
In the library only some 0.95% were active in any assay of this set; here they are far more common.
ABCB1 block: ABCB1 efflux pump inhibitors, primary screen, cell-based, multiplex, flow cytometry, ABCG2 counter-screen | ATP-dependent translocase ABCB1 (Homo sapiens), P08183 | CCRF-Adr cells, JC-1 efflux | inhibition, % at 6.6 µM | 0.067% of 190,000 active; in the data active = inhibition above about 40%;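 note: 0% = vehicle and 100% = reference inhibitor; higher value means more JC-1 retained so stronger ABCB1 efflux block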
ABCG2 inh: ABCG2 efflux pump inhibitors, primary screen, multiplex with ABCB1, IgMXP3 cells, flow cytometry; AID 1325, 2008; inhibition, % at 6.6 µM; JC-1 efflux; 0.1% of 190,000 active;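 active = inhibition above 80%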;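 note: 0% = DMSO and 100% = nicardipine control wells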
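Test system: IgMXP3 cells (ABCG2) mixed with DDAO far-red-labelled CCRF-Adr cells (ABCB1). Reagent: JC-1 transporter substrate. Compound dosing: single test compound dose, 6.6 µM final. Times: 10 min compound exposure, 25 °C. Detection: flow cytometry of retained JC-1 fluorescence. Read-out basis: efflux inhibition in percent versus controls. Controls: nicardipine and DMSO wells.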
Arbovirus anti: antivirals against arbovirus infection, primary screen, cell-based, full library, 10K replicate subset. arbovirus infection cell-based antiviral screen. inhibition, % at 10 µM. 0.37% of 200,000 active; in the data active = inhibition above about 30%
Furin inh: human furin inhibitors, primary screen, biochemical, fluorescence intensity; P09958; purified furin, fluorogenic substrate cleavage; inhibition, % at 20 µM or 30 µM; 0.061% of 220,000 active; AID 463115, 2010; in the data active = inhibition above about 25%
Target sequence (P09958 108-714 limits assumed): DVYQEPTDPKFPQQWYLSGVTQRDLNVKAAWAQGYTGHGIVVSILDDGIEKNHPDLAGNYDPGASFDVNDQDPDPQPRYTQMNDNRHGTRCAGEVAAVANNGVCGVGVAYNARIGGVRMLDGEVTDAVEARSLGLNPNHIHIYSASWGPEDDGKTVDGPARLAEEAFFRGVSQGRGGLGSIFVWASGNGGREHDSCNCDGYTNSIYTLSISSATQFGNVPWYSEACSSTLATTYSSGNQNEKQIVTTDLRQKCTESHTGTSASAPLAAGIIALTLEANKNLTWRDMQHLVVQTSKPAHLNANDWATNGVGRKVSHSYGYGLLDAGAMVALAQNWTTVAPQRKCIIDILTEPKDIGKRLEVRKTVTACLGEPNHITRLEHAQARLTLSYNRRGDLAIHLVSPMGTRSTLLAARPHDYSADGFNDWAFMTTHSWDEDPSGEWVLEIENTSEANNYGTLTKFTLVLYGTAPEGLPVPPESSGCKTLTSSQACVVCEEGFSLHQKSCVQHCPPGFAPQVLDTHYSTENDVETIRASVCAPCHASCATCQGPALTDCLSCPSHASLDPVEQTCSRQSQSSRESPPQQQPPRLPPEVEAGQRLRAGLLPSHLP
HSV replic up: enhancers of HSV replication in host cells, fold increase, host cell viability | 0.005% of 220,000 active | AID 1956, 2009 | HSV replication augmentation in cells | maximum fold increase; in the data active = maximum fold increase above about 1.5; tested in PC3 cells
NCF1 inh: p47phox/p22phox peptide binding inhibitors, primary screen, biochemical, uHTS, NADPH oxidase regulatory subunit | fluorescence polarization, 2 h | inhibition, % at 24.7 µM | 0.53% of 220,000 active | Neutrophil cytosol factor 1 (Homo sapiens), P14598;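 active = inhibition above about 30%, limit read from the data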;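 note: 0% = p47phox with labelled peptide and 100% = labelled peptide alone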
An asterisk follows results filed as active; i = inactive; ? = inconclusive; · = no result given; + = active, no number.

SMILES | ABCB1 block | ABCG2 inh | Arbovirus anti | Furin inh | HSV replic up | NCF1 inh
CC(/C=C/c1ccccc1)=N/NC(=O)c1cnccn1 | 0 | 2 | -7 | 27* | i | -9
O=c1[nH]cc(N(CCO)CCO)c(=O)[nH]1 | · | · | · | -16 | i | 8
Cc1noc(C)c1COC(=O)Cc1ccc(Cl)c(Cl)c1 | 0 | 0 | 3 | -29 | · | +
CC(C)c1nc2oc3c(N(C)CCO)ncnc3c2c2c1CCC2 | · | · | · | 0 | i | 11
CCC1CCCCN1C(=O)Cn1nc([N+](=O)[O-])c(Cl)c1C (stereo not drawn) | 0 | 9 | -1 | -12 | i | 1
COCCN1Cc2cccc(C(=O)Nc3c(C)cc(C)cc3C)c2C1=O | 2 | 7 | 1 | -7 | i | -7
CCOc1ccc(-n2c(SCC(=O)Nc3ccc(Br)cc3)nc3n[nH]c(C)c3c2=N)cc1 | 0 | 0 | 7 | -22 | · | 41*
CCOC(=O)c1c(NC(=O)CSc2ncn[nH]2)sc(C)c1C | 1 | 4 | 45* | -17 | i | -12
CC(=O)N1CSCC1C(=O)NNS(=O)(=O)c1ccccc1 (stereo not drawn) | · | · | · | -17 | i | -3
CCCCc1ccc(NC(=S)N2CCCC(C)C2)cc1 (stereo not drawn) | 0 | 7 | 9 | -18 | i | -18
Clc1ccccc1-c1nc2nc3ccccc3nc2n1-c1ccc2c(c1)OCO2 | 0 | 3 | -1 | -13 | i | 174*
COC(=O)c1ccccc1NC(=O)CN1CCC(C)CC1 | 0 | -1 | 3 | -15 | i | -4
Cc1cccc(OCC(=O)Nc2cccc(C(=O)Nc3ccccc3C(=O)O)c2)c1 | 0 | -3 | 55* | -12 | i | -42
CCOc1cccc2c1OC1(C)CC2NC(=O)N1Cc1ccccc1 (stereo not drawn) | 1 | 4 | 4 | -8 | i | 60*
Nc1ncnc2c1ncn2CCN1CCCCC1 | 0 | 3 | 4 | -11 | i | -6
CCOc1ccccc1/C=C(/NC(=O)c1ccccc1)C(=O)NC(C)c1ccccc1 (stereo not drawn) | 1 | 3 | -8 | -15 | i | -9
COc1cc2c(cc1OC)C1(C)N(CC2)C(C(C)=O)=NN1c1ccc(Cl)cc1 (stereo not drawn) | · | · | · | -12 | i | 1
CCn1c(Cc2ccccc2)nnc1SCC(=O)Nc1ccccc1O | 0 | 12 | 2 | -29 | i | 0
O=[N+]([O-])c1ccc(NCCNCCOc2nonc2-c2ccccc2)c([N+](=O)[O-])c1 | 0 | 1 | 30* | -5 | i | -10
CCN(CC)c1ccc(NC2=C(Cl)C(=O)c3ccccc3C2=O)cc1 | 0 | -1 | -44 | -13 | i | 35*
C=CCSC1=N/C(=C/c2ccsc2)C(=O)N1c1ccccc1 | -1 | -1 | -8 | -16 | i | -21
O=C(COC(=O)c1ccc[nH]c1=O)NCC1CCCO1 (stereo not drawn) | 0 | 11 | -2 | 30* | i | -5
COc1ccnc(Oc2ccc(Cl)cc2)c1C#N | 0 | 4 | 15 | -8 | i | 4
CC(=O)/C(=N/Nc1cccc(Cl)c1)Sc1nnc(C(O)c2ccccc2)n1-c1ccccc1 (stereo not drawn) | 1 | -1 | 47* | -9 | i | 6
CC(=O)Nc1nc(CCN2C(=O)c3ccccc3C2=O)cs1 | 0 | 1 | 16 | -30 | i | 45*
SMILES | ABCB1 block | ABCG2 inh | Arbovirus anti | Furin inh | HSV replic up | NCF1 inh
Cn1c(=O)c2c(nc(SCC(=O)N3CCc4ccccc43)n2Cc2ccc(F)cc2)n(C)c1=O | · | · | · | 28* | · | ·
Fc1ccccc1N1CCN(c2ncnc3[nH]ncc23)CC1 | 1 | 13 | 43* | -5 | · | -15
O=C1C2=C(SCCS2)C(=O)N1CCCO | 0 | 1 | 4 | -15 | · | 72*
COc1ccc(CN2CCn3nc(C(=O)NC4CC4)cc3C2=O)cc1 | 0 | -3 | 1 | -14 | i | 9
CCC(=O)Nc1ccc(C(=O)CSc2nc(N)cc(N)n2)cc1 | · | · | · | -12 | i | -3
CC(C)(O)C1Cc2cc(/C=C/C(=O)O)c(O)cc2O1 (stereo not drawn) | 0 | 1 | 7 | -20 | i | 85*
Cc1cc(C)c(C)c(S(=O)(=O)NC(C(=O)O)C(C)C)c1C (stereo not drawn) | 0 | -3 | 2 | -22 | i | 3
COc1ccccc1NC(=O)C12CC3CC(C1)CC(c1ccc(C)cc1)(C3)C2 | 1 | 13 | 32* | -13 | i | -14
Cc1ccc(C)c(NC(=O)CSc2nnc(C)c(=O)n2N)c1 | 2 | 4 | 0 | 3 | i | -4
OCC[C@@H]1C[C@@H](O)[C@H](O)[C@]2(CCCCO2)O1 | 0 | 0 | -1 | -14 | i | -11
CC(C)(C)C1C=C(Sc2ccccc2)C(=O)O1 (stereo not drawn) | 0 | 5 | 4 | -19 | i | -27
CSc1ncc(CNc2cc([N+](=O)[O-])ccc2C)c(N)n1 | · | · | · | · | i | ·
COC(=O)c1nc(-n2nc(C)cc2C)ccc1Cl | 0 | 3 | 5 | -13 | i | 4
C=CCNC(=O)COC(=O)c1cccnc1Nc1ccccc1F | 0 | 3 | 12 | -15 | i | 5
CC(C)c1cc(C(F)(F)F)n2nc(C(=O)Nc3ccc4c(c3)OCO4)cc2n1 | 1 | 7 | 31* | -15 | i | -20
OCC1(O)OC[C@@H](O)[C@H]1O (stereo partly drawn) | · | · | · | -12 | i | 9
COc1ccccc1-c1noc(-c2ccccc2C(=O)NCc2ccco2)n1 | 2 | 6 | -7 | -14 | i | -4
Cc1ccc(O)c(-c2cc(C(=O)Nc3ccc(S(=O)(=O)Nc4nc(C)cc(C)n4)cc3)[nH]n2)c1 | 0 | -4 | 35* | -15 | i | -17
NS(=O)(=O)c1ccc(CCNC(=O)COC(=O)CC(c2ccccc2)c2ccccc2)cc1 | 0 | 3 | 10 | -14 | i | -2
Cn1c(=O)c(NC2CCCCC2)c2c3c(cccc31)C(=O)c1ccccc1-2 | 48* | 66 | -8 | -20 | ? | -56
Cc1nc(C(F)(F)F)nc(Nc2ccc(N=Nc3ccccc3)cc2)c1C#N | 0 | 0 | -4 | -2 | i | 2
CCOC(=O)c1sc2nc3c(SCC(=O)O)cc(C(=O)c4ccccc4O)cn3c(=O)c2c1C | -1 | -3 | 4 | -13 | i | -27
